Assay results gathered from unrelated publications.
Target: Serine/threonine-protein kinase MRCK beta (CDC42BPB, Homo sapiens, UniProt Q9Y5S2)

Compound	read-out	technique	tested at	remaining binding [%]
CNC(=O)c1ccc(Nc2ncc(C(F)(F)F)c(NCc3nccnc3N(C)S(C)(=O)=O)n2)cc1	cell-free assay	competition with immobilised ligand	0.1 µM	90
CN(C)c1nccc(-c2cnn3ncccc23)n1	binding	–	1 µM	100
COc1ccc2cc(OCC3(C(=O)O)CN(C(=O)c4ccc(F)cc4)C3)ccc2c1	cell-free assay	competition with immobilised ligand	1 µM	100
N[C@H]1CCN(c2nccc(-c3cnn4ncccc34)n2)C1	binding	–	1 µM	88
O=C(c1ccc(Nc2ncc(Cl)c(-c3cc4ccccc4s3)n2)cc1)N1CCC(N2CCCC2)CC1	binding	competition with immobilised ligand	1 µM	56
CC1CCCN1c1nccc(-c2cnn3ncccc23)n1 (centres unmarked)	binding	–	1 µM	97
CNC(=O)[C@@H]1CC[C@@H](n2c(-c3ccc4cnccc4c3)nc3ccc(C(=O)NCc4cccc(C(N)=O)c4)cc32)C1	binding	competition with immobilised ligand	1 µM	100
O=C(Nc1c[nH]nc1C(=O)NC1CCNCC1)c1cc(F)cc(F)c1	binding	competition with immobilised ligand	1 µM	100
CO[C@@H](C)c1c(Nc2ccc([C@@H](N(C)C(=O)C3CCS(=O)(=O)CC3)C(F)(F)F)cc2)cnc2cc(Cl)nn12	cell-free assay	competition with immobilised ligand	1 µM	89
O=C(NCCCN1CCOCC1)c1ccc(Nc2ncc(Cl)c(-c3ccc(Cl)s3)n2)cc1	binding	competition with immobilised ligand	1 µM	100
C[C@H]1CCN(c2nccc(-c3cnn4ncccc34)n2)C1	binding	–	1 µM	100
Nc1ncc2c(n1)-c1c([nH]c3ccc(C#CC4CC4)cc13)CCCC2	binding	competition with immobilised ligand	1 µM	93
O=C(c1ccc(Nc2nccc(-c3cc4ccccc4s3)n2)cc1)N1CCC(N2CCCC2)CC1	binding	competition with immobilised ligand	1 µM	100
COCCOc1nc(-c2ccc(Cl)nc2)nc2c1CN(C(=O)c1ncn3ccccc13)CC2	cell-free assay	competition with immobilised ligand	0.1 µM	100
FC(F)(F)Oc1cccc(-c2cnc3ccc(-c4ccncc4)nn23)c1	cell-free assay	competition with immobilised ligand	5 µM	22
C[C@H](NC(=O)c1cnc2n1[C@](C)(Cc1ccc(C#N)cc1)C(=O)N2c1cc(Cl)c(F)c(Cl)c1)C(=O)NC1(c2ccccn2)CC1	cell-free assay	competition with immobilised ligand	1 µM	100
Cc1cnn2ncc(-c3ccnc(N(C)C)n3)c2c1	binding	–	1 µM	100
C[C@@H](c1ccc(-n2cnc3c(N)ncnc32)cc1)N1CCc2nn(C)c(Cc3ccccc3)c2C1=O	binding	competition with immobilised ligand	0.1 µM	89
O=C(O)[C@@H]1[C@@H](Cn2nnc3ccccc3c2=O)CC[C@H]1C(=O)c1ccc(OCCC2CCOCC2)cc1	cell-free assay	competition with immobilised ligand	1 µM	96
CN(CCCC(F)(F)F)c1nccc(-c2cnn3ncccc23)n1	binding	–	1 µM	63
